The text below walks through data of ChEMBL document CHEMBL5576109, “Hydantoin derivative dimers as broad-spectrum antimicrobial agents against ESKAPE pathogens with enhanced killing rate and stability” (RSC Med Chem, 2024).

Test [1] relates to Escherichia coli. As to the kind of experiment: Antibacterial activity against Escherichia coli ATCC 25922 assessed as reduction bacterial growth after 16 hrs by TECAN SPARK microplate reader analysis. Type of test: functional. An outline of the steps: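 Single colony grown overnight in 4 mL TSB at 37 °C, diluted 100-fold and grown to mid-log phase. Compounds 2-fold serially diluted in TSB and mixed 1:1 with bacteria in TSB (1 × 10^6 CFU/mL). Incubated 16 h at 37 °C, then A600 read. MIC taken as the lowest concentration giving complete growth inhibition.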

In test [2] the test system is Escherichia coli. As to the kind of experiment: Induction of membrane disruption in Escherichia coli ATCC 25922 assessed as increase in red fluorescence at 8 times of MIC for 6 hrs by Hoechst 33342 and propidium iodide staining based confocal microscopic analysis. It is filed as functional, organism-based.
Test [3] deals with Staphylococcus aureus. As to the kind of experiment: Bactericidal activity against Staphylococcus aureus ATCC 29213 assessed as reduction in colony forming units at 1 to 4 times of MIC by time-kill kinetics assay. Type of test: functional, organism-based. The conditions noted are these: time 15-120 min, TDE = time-dependent effect. Put shortly:
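Bacteria grown at 37 °C to mid-log phase and diluted to 1 × 10^6 CFU/mL. […] Mixtures diluted 10^2–10^4-fold and plated on TSB agar; colonies counted after 20 h at 37 °C.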

The subject of test [4] is Staphylococcus aureus. As to the kind of experiment: Induction of ROS generation in Staphylococcus aureus ATCC 29213 assessed as increase in fluorescence intensity incubated for 30 mins by DCFH-DA staining based analysis. It is filed as functional, organism-based. Put shortly: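 Overnight 37 °C cultures washed three times and resuspended in PBS, diluted to OD600 0.1, and mixed with DCFH-DA (5 µM). Treated with a range of compound concentrations for 30 min at 37 °C in the dark. Fluorescence read at Ex 488 / Em 530 nm.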

In test [5] the test system is Staphylococcus aureus. As to the kind of experiment: Antibacterial activity against Staphylococcus aureus ATCC 29213 assessed as inhibition of bacterial growth by measuring fold increase in MIC measured after 16 to 18 hrs in presence of MgCl2 by TECAN SPARK microplate reader analysis. Particulars: time 16-18 hrs. It is filed as functional. An outline of the steps: (§1)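 Salt/serum stability. Exponential-phase bacteria incubated 16–18 h with compound in medium supplemented with 10 mM NaCl, 10 mM KCl, 10 mM MgCl2, 10% DMEM or 10% FBS. Stability judged from the change in MIC.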

For test [6], the system named is Staphylococcus aureus. As to the kind of experiment: Induction of morphological changes in Staphylococcus aureus ATCC 29213 assessed as cell wrinkled at 8 time of MIC for 6 hrs by scanning electron microscopy. Type of test: functional, organism-based. An outline of the steps:
(§2)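 Mid-log cells exposed to compound for 6 h at 37 °C alongside untreated controls. Cells pelleted (3000 rpm, 15 min), washed four times in PBS, and fixed with 2.5% glutaraldehyde. Dehydrated through graded ethanol, critical-point dried and gold-coated, then imaged by SEM.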

Test [7] concerns Staphylococcus aureus. As to the kind of experiment: Induction of cytoplasmic membrane depolarization in Staphylococcus aureus ATCC 29213 assessed as increase in fluorescence intensity by DiSC3(5) staining based analysis. It is filed as functional, organism-based. Put shortly: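 Mid-log cells washed in 5 mM HEPES/5 mM glucose and resuspended at 10^6 CFU/mL in glucose/HEPES/100 mM KCl (1:1:1). DiSC3(5) added and fluorescence (Ex 622 / Em 670 nm) followed for 30 min at 37 °C until minimal. Compound then added and the fluorescence rise recorded.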

The test system of test [8] is Staphylococcus aureus. As to the kind of experiment: Antibacterial activity against Staphylococcus aureus ATCC 29213 assessed as inhibition of bacterial growth by measuring fold increase in MIC measured after 16 to 18 hrs in presence of NaCl by TECAN SPARK microplate reader analysis. It is filed as functional. The conditions noted are these: time 16-18 hrs. Put shortly: as §1

Test [9] has as its system Escherichia coli. As to the kind of experiment: Induction of morphological changes in Escherichia coli ATCC 25922 assessed as cell shrinkage at 8 time of MIC for 6 hrs by scanning electron microscopy. Type of test: functional, organism-based. Put shortly:
as §2

Molecules are shown by their SMILES. Converted amounts (≈) assume the structure as drawn. The source made the active and inactive calls. The calls are words filed in the database; no cut-off is given here.

`CCCCCCN1C(=O)[C@H](CCCCNC(=N)N)N(Cc2ccc(-c3ccc(CN4C(=O)N(CCCCCC)C(=O)[C@@H]4CCCCNC(=N)N)cc3)cc2)C1=O`: in test [1], the MIC (usually the lowest concentration found to suppress growth) worked out at 3.91 µg/mL (≈ 5.06 µM). The outcome in test [2], in test [6] and in [9] was Active. Moreover, the Activity entry in test [3] is “Tde”; in test [4] it was “Dose-Dependent Effect”; in [7] it was “Dose-Dependent Effect”. The “fold change (FC)” value in test [5] and in [8] was 1 each time.
